HCT116 PTEN-null – growth suppression of PTEN-null HCT116, primary screen, cell-based, CellTiter-Glo; viability, % at 10 µM; 140,000 tested, 1.2% active; HCT116 PTEN-null viability, 60 h; stronger effect = lower value; AID 827, 2007;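 active = viability at or below a set limit, 4 SD under the median of all tested compounds, cut at about 3.7% in these data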;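 note: PTEN knockout HCT116 line with beta catenin targeted HCT116 as companion control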
Calb biofilm kill – clotrimazole potentiators killing Candida biofilms, primary screen, with clotrimazole, Alamar Blue; inhibition, % at 6 µM; C. albicans biofilm + clotrimazole; 85,000 tested, 0.14% active;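 active = inhibition above 20%; inactive = inhibition below 20%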;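 note: preformed 24 hr biofilms exposed to compound for 48 hr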
HUVEC inhibit – inhibitors of HUVEC proliferation, primary screen, cell-based, 384-well; CellTiter-Glo luminescence, 72 h; stronger effect = lower value; viability, % at 10 µM (by protocol); 86,000 tested, 1.1% active; AID 648, 2007;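 active = viability at or below 30%; inactive = viability above 30%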
Fibroblast inh – antiproliferative effect on LL 47 fibroblasts – human, LL 47 cells, CellTiter-Glo luminescence, primary screen | viability, % at 10 µM | LL 47 human lung fibroblast viability, ATP luminescence; stronger effect = lower value | 85,000 tested, 1.1% active;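 active = viability at or below 50% in the single dose screen; inactive = viability above 50%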;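 note: compound exposure lasted 72 h before the ATP readout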
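Material: human LL 47 lung fibroblast cells; quantity: 1,150 cells/well; medium: IMEM plus 15% FBS; doses: 0.1% DMSO in all compound wells; timing: overnight attachment after seeding, then 72 h compound exposure at 37 °C; detection: CellTiter-Glo luminescence; measure: % viability of median cell-only signal; controls: cell-only wells, no compound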
bCat KO growth – primary screen for growth suppressors in beta-catenin knockout HCT116 cells (colon tumor, human). 140,000 tested, 1.5% active. HCT116 beta-catenin knockout viability, CellTiter-Glo, 60 h; stronger effect = lower value. viability, % at 10 µM. AID 818, 2007;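 active = viability at or under a set limit, the compound median less 4 SD, cut at about 6% in these data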
H69AR growth 86K – proliferation blockers of H69AR lung cancer cells, primary screen, cell-based, human, 86K library; H69AR lung tumor viability, ATP luminescence, 72 h; stronger effect = lower value; viability, % at 10 µM; AID 598, 2007; 85,000 tested, 6% active;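 active = viability at or below 40%; inactive = viability above 40%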;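 note: multidrug resistant small cell line overexpressing MRP-1 efflux transporter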
Large screens that a line does not name were inactive. Many of the other results were omitted from the sample, so hits are more common in it than they were.

N#Cc1c(N2CCN(C(=O)c3ccccc3)CC2)nc(-c2ccccc2)c2c1CCCC2	H69AR growth 86K 14
O=C(O)c1ccccc1C(=O)Nc1ccc(S(=O)(=O)NC2CCCCC2)cc1	none (no result: Calb biofilm kill, HUVEC inhibit, Fibroblast inh, H69AR growth 86K)
Cc1cc(Oc2nc3c(C)cccn3c(=O)c2/C=C(\C#N)S(=O)(=O)c2ccccc2)ccc1Cl	HCT116 PTEN-null 2.3, bCat KO growth 1.6 (no result: Calb biofilm kill, HUVEC inhibit, Fibroblast inh, H69AR growth 86K)
O=C(/C=C/c1cn(CC(O)CN2CCCCC2)c2ccccc12)c1cccs1 (stereo not given)	bCat KO growth 2.7 (no result: Calb biofilm kill, HUVEC inhibit, Fibroblast inh, H69AR growth 86K)
CCOc1ccc(S(=O)(=O)Nc2nc3ccccc3nc2Nc2ccc(N3CCOCC3)cc2)cc1	none (no result: Calb biofilm kill, HUVEC inhibit, Fibroblast inh, H69AR growth 86K)
COc1ccccc1N=c1oc2c(OC)cccc2cc1C(=O)NCc1ccco1	H69AR growth 86K 15
COC(=O)C1=C(Nc2ccc(C)cc2)C=C(C)C(C(=O)OC)C1c1cccc(OC)c1 (stereo not given)	H69AR growth 86K 17
COC(=O)C1C(=O)C=C(Nc2ccc(F)cc2)CC1c1ccc(OC)cc1 (stereo not given)	none (no result: Calb biofilm kill, HUVEC inhibit, Fibroblast inh, H69AR growth 86K)
CCC(O)CNc1nc(-n2nc(C)cc2C)nc2sc3c(c12)CCCC3 (stereo not given)	H69AR growth 86K 8.4 (no result: HCT116 PTEN-null, bCat KO growth)
C=CCNC(=O)CCCCC(=O)NCC=C	H69AR growth 86K 32.4
CCOC(=O)n1c(=O)oc2ccc(Cl)cc21	H69AR growth 86K 38.2
COc1cc(NC(=O)Nc2ccccc2OC)c(OC)cc1NC(=O)CN1CCCCC1	none
COc1cccc(/C=N/Nc2nc(Nc3ccccc3)nc(-n3nc(C)cc3C)n2)c1O	HCT116 PTEN-null 2.0, bCat KO growth 2.8 (no result: Calb biofilm kill, HUVEC inhibit, Fibroblast inh, H69AR growth 86K)
CN(C)CCCN(C(=O)CCc1ccccc1)c1nc2ccc(F)cc2s1	none (no result: Calb biofilm kill, HUVEC inhibit, Fibroblast inh, H69AR growth 86K)
O=C(NCc1cccnc1)/C(=C/c1ccc(-c2ccc(Cl)cc2)o1)S(=O)(=O)c1ccccc1	HCT116 PTEN-null 1.3, bCat KO growth 1.7 (no result: Calb biofilm kill, HUVEC inhibit, Fibroblast inh, H69AR growth 86K)
CCC(c1nnnn1Cc1ccccc1)N(Cc1ccco1)Cc1cc2cc(OC)ccc2[nH]c1=O (stereo not given)	H69AR growth 86K 16
CC(NC(=O)c1cc(-c2ccc(Br)cc2)on1)c1ccccc1 (stereo not given)	H69AR growth 86K 22.4
CCOC(=O)c1cnc(-n2nc(C)cc2C)nc1NCc1ccc2c(c1)OCO2	HUVEC inhibit 24
CC1CCN(C(=O)CSc2ccc3nnc(-c4ccc(F)cc4)n3n2)CC1	none (no result: HCT116 PTEN-null, bCat KO growth)
COc1ccc(C2=NC(=O)/C(=C\c3cc(OC)c(OC)c(OC)c3)O2)cc1	none (no result: Calb biofilm kill, HUVEC inhibit, Fibroblast inh, H69AR growth 86K)
CCCCNC(C(=O)Nc1ccc(Cl)c([N+](=O)[O-])c1)c1ccccc1 (stereo not given)	none (no result: Calb biofilm kill, HUVEC inhibit, Fibroblast inh, H69AR growth 86K)
CCCOC(=O)CSC1=C(C#N)C(c2ccc3c(c2)OCO3)CC(=O)N1 (stereo not given)	H69AR growth 86K 23
c1ccc2c(c1)CCCC2C1=NCCN1 (stereo not given)	HCT116 PTEN-null 0.8, bCat KO growth 0.8
Cc1ccc(C(=O)CSc2nnc(-c3ccco3)n2CC2CCCO2)cc1 (stereo not given)	none
COc1ccccc1N1CCN(C(=O)C2CC=CCC2C(=O)O)CC1 (stereo not given)	none
Cn1c(NC(=O)c2ccco2)cc(=O)n(C)c1=O	H69AR growth 86K 24
COc1ccccc1CNc1nc2ccccc2n1CCN1CCCCC1	H69AR growth 86K 36
Cc1cccc2sc(N(CCCN(C)C)C(=O)CCc3ccccc3)nc12	HCT116 PTEN-null 1.9, bCat KO growth 1.6 (no result: Calb biofilm kill, HUVEC inhibit, Fibroblast inh, H69AR growth 86K)
COc1ccccc1NCC(O)Cn1c2ccccc2c2ccccc21 (stereo not given)	H69AR growth 86K 17
CC(=O)CSc1ccc(C(=O)O)cn1	none (no result: Calb biofilm kill, HUVEC inhibit, Fibroblast inh, H69AR growth 86K)
Cc1ccc(-n2ncc3c(=O)[nH]c(SCC(=O)N4CCCc5ccccc54)nc32)cc1	H69AR growth 86K 32.2
COc1ccc2nc(C)c(C(=O)OCCN(C)C)cc2c1	none (no result: HCT116 PTEN-null, bCat KO growth)
CCC(CC)C(=O)OCC(=O)Nc1cc(OC)c([N+](=O)[O-])cc1C	none (no result: Calb biofilm kill, HUVEC inhibit, Fibroblast inh, H69AR growth 86K)
Cc1ccc(-n2ncc3c(=O)[nH]c(SCC(=O)N4CCN(c5ccccc5)CC4)nc32)cc1	none
CCn1c(SCC(=O)Nc2ccc(NC(=O)c3ccco3)c(OC)c2)nc2ccccc2c1=O	H69AR growth 86K 10
O=C(NCc1ccccn1)c1ccc(CNS(=O)(=O)c2ccc(F)cc2)cc1	none (no result: Calb biofilm kill, HUVEC inhibit, Fibroblast inh, H69AR growth 86K)
Cc1ccc(-n2ncc3c(=O)[nH]c(SCC(=O)N4CCOCC4)nc32)cc1	none
Cc1ccc(Nc2nc(N)nc(CN3CCN(Cc4ccc5c(c4)OCO5)CC3)n2)cc1	none
CCOc1cc(C(=O)Nc2cccc3ncccc23)cc(OCC)c1OCC	none
CCOc1ccc(NCc2nnc(SCC(=O)Nc3cc(C)on3)n2-c2ccc(OC)cc2)cc1	none
Cc1ccccc1C(=O)NCc1nnc(SCC(=O)N2c3ccccc3Sc3ccccc32)n1C	none
CS(=O)(=O)c1nc(-c2ccccc2)cc(-c2ccccc2)c1C#N	HCT116 PTEN-null 2.4, Fibroblast inh 40, bCat KO growth 1.9, H69AR growth 86K 1.5
O=C1CC(c2cc([N+](=O)[O-])ccc2Cl)c2c(ccc3ccccc23)N1 (stereo not given)	none (no result: Calb biofilm kill, HUVEC inhibit, Fibroblast inh, H69AR growth 86K)
COc1ccccc1C(=O)Oc1ccc(C(C)C)cc1	Calb biofilm kill 58
Cc1cc(C(=O)NNC(=S)NC(C)c2ccccc2)c2ccccc2n1 (stereo not given)	none (no result: Calb biofilm kill, HUVEC inhibit, Fibroblast inh, H69AR growth 86K)
COc1ccc(NC(=O)CSc2nnc(CCC(=O)Nc3ccc(C)c(Cl)c3)n2C)cc1	none (no result: Calb biofilm kill, HUVEC inhibit, Fibroblast inh, H69AR growth 86K)
O=S(=O)(Nc1cccc2ncccc12)c1cccs1	HCT116 PTEN-null 1.5, bCat KO growth 1.7 (no result: Calb biofilm kill, HUVEC inhibit, Fibroblast inh, H69AR growth 86K)
CCC(C)n1c(SCC(=O)Nc2cc(C)on2)nc2ccccc2c1=O (stereo not given)	H69AR growth 86K 26
COc1cc(-c2noc(CCCC(=O)NC3CCCCC3)n2)cc(OC)c1OC	none
Cc1ccc(Nc2nc(N/N=C/c3c[nH]c4ccccc34)nc(N3CCOCC3)n2)cc1	HCT116 PTEN-null 2.8, bCat KO growth 5.1 (no result: Calb biofilm kill, HUVEC inhibit, Fibroblast inh, H69AR growth 86K)
Nc1[nH]n2c(=O)cc(-c3ccccc3)nc2c1N=Nc1ccccc1	bCat KO growth 3.7 (no result: Calb biofilm kill, HUVEC inhibit, Fibroblast inh, H69AR growth 86K)
Cn1c(C(=O)NCc2cccs2)cc2c(=O)n(C)c3ccccc3c21	H69AR growth 86K 39.8
COc1ccc(NC(=O)CSc2nnc(CNC(=O)COc3ccc(Cl)cc3)o2)c(OC)c1	Fibroblast inh 44.4
c1ccc(Cn2nnnc2C(c2cccs2)N2CCc3ccccc3C2)cc1 (stereo not given)	none
Cc1onc(-c2ccccc2)c1C(=O)Nc1cc(C(F)(F)F)ccc1N1CCOCC1	Fibroblast inh 48, H69AR growth 86K 23
COc1ccc(-c2nc3ccccc3s2)cc1O	none
Cc1cccc(N2C(=O)CC(Sc3nc(-c4ccccc4)c4cc(Cl)ccc4n3)C2=O)c1 (stereo not given)	none (no result: Calb biofilm kill, HUVEC inhibit, Fibroblast inh, H69AR growth 86K)
Cc1ccc(S(=O)(=O)c2nc(-c3cccs3)oc2NCCCN(C)C)cc1	none (no result: Calb biofilm kill, HUVEC inhibit, Fibroblast inh, H69AR growth 86K)

Bioassay records: PubChem BioAssay, several laboratories
